# Test results reported in ChEMBL document CHEMBL1157729, “Structure-activity relationship and mechanism of action studies of manzamine analogues for the control of neuroinflammation and cerebral infections” (J Med Chem, 2010).
# Key:
# Plasmodium berghei [1] = assay: Antiplasmodial activity against Plasmodium berghei NK65 infected in Swiss Webster mice (Mus musculus) assessed as average parasitaemia at 200 mg/kg, perorally administered 1 day after infection measured after 28 days post infection; type: functional; conditions: Plasmodium berghei, NK65, route oral
# Summary of the method: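 Male Swiss Webster mice (18-20 g, ≥5/group) inoculated i.p. with 2×10^7 P. berghei NK-65 parasitized RBC, given a single oral dose (100 μl, SSV or dilute HCl vehicle); parasitemia by Giemsa-stained tail blood smears days 5–28; activity as % decrease versus untreated controls on day 5.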
# Plasmodium berghei [2] = assay: Antiplasmodial activity against Plasmodium berghei NK65 infected in Swiss Webster mice (Mus musculus) at 1.1 mg/kg, po; type: functional
# Summary of the method: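 Male Swiss Webster mice (18-20 g), at least 5 per group, inoculated i.p. with 2×10^7 P. berghei NK-65 parasitized red cells from a donor mouse. Oral dosing (100 μl, in SSV or dilute HCl) from day one after infection, three-day modified Peters suppressive schedule. Giemsa-stained tail blood smears from day 5 through day 28. Inhibition is % parasitemia drop on day 5 versus untreated controls. Cure means no parasitemia through day 28.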
# HeLa [3] = assay: Cell cycle arrest in human HeLa cells assessed as decrease in G2/M phase accumulation at 5 uM after 24 hrs by FACS analysis; type: functional; set-up: scale not given: the % may be the effect or the level left
# HeLa [4] = assay: Cell cycle arrest in human HeLa cells assessed as increase in G0/G1 phase accumulation at 20 uM after 24 hrs by FACS analysis; type: functional
# Plasmodium berghei [5] = assay: Antiplasmodial activity against Plasmodium berghei NK65 infected in Swiss Webster mice (Mus musculus) assessed as average parasitaemia at 5 mg/kg, perorally administered 1 day after infection for 3 days measured after 14 days post infection; type: functional; conditions: route oral
# Plasmodium berghei [6] = assay: Antiplasmodial activity against Plasmodium berghei NK65 infected in Swiss Webster mice (Mus musculus) assessed as parasitaemia cure at 5 mg/kg, perorally administered 1 day after infection for 3 days measured after 28 days post infection; type: functional; conditions: route oral
# MDCK = assay: Apparent permeability across apical to basolateral side of MDCK cells expressing MDR; type: ADME, cell-based, Canis lupus familiaris; conditions: dog
# Summary of the method: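 MDR-MDCK cells (passage 12-40) seeded at 75,000 cells/cm2 and grown 8 days on Transwell inserts to a monolayer. Bidirectional transport over 2 h in HBSS pH 7.4 with test substance at 50 μM and caffeine (5 μM) as standard. Donor and receiver samples quantified by LC-MS. Cumulative amount transported plotted against time to derive apparent permeability.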
# HeLa [7] = assay: Cell cycle arrest in human HeLa cells assessed as increase in G0/G1 phase accumulation at 10 uM after 24 hrs by FACS analysis; type: functional
# Plasmodium berghei [8] = assay: Antiplasmodial activity against Plasmodium berghei NK65 infected in Swiss Webster mice (Mus musculus) assessed as average parasitaemia at 1.1 mg/kg, perorally administered 1 day after infection for 3 days measured after 28 days post infection; type: functional; conditions: route oral
# Summary of the method: (§1)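 Male Swiss Webster mice (18-20 g, ≥5/group) inoculated i.p. with 2×10^7 P. berghei NK-65 parasitized RBC; oral dosing (100 μl, SSV or dilute HCl vehicle) once daily for 3 days from day 1; Giemsa-stained tail blood smears days 5–28; inhibition is % decrease versus untreated controls on day 5.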
# Plasmodium berghei [9] = assay: Antiplasmodial activity against Plasmodium berghei NK65 infected in Swiss Webster mice (Mus musculus) assessed as average parasitaemia at 1.1 mg/kg, perorally administered 1 day after infection for 3 days measured after 7 days post infection; type: functional; conditions: route oral
# Plasmodium berghei [10] = assay: Antiplasmodial activity against Plasmodium berghei NK65 infected in Swiss Webster mice (Mus musculus) at 10 mg/kg, po; type: functional
# HeLa [11] = assay: Cell cycle arrest in human HeLa cells assessed as increase in G0/G1 phase accumulation at 5 uM after 24 hrs by FACS analysis; type: functional
# [12] = Antineuroinflammatory activity in LPS-stimulated rat neonatal microglia assessed as drug level causing 50% PMA-induced LDH release preincubated 15 mins prior to PMA challenge measured after 70 mins; type: functional
# Summary of the method: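 Neonatal rat microglia (2 × 10^5/well) primed with E. coli LPS 0.3 ng/mL for 17 h at 35.9 °C, washed with HBSS, given compound (0.01–10 μM) or DMSO 15 min, then PMA 1 μM; LDH read spectrophotometrically after 70 min; LDH50 relative to Triton X-100 (0.1%) release; duplicates.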
# Plasmodium berghei [13] = assay: Antiplasmodial activity against Plasmodium berghei NK65 infected in Swiss Webster mice (Mus musculus) assessed as parasitaemia cure at 100 mg/kg, perorally administered 1 day after infection measured after 28 days post infection; type: functional; conditions: route oral
# Summary of the method: (§2)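 P. berghei NK-65 infection in male Swiss Webster mice (18-20 g; 2×10^7 parasitized erythrocytes i.p.; ≥5 per group). A single oral dose of 100 μl, diluted in SSV or 0.01 M HCl, then observation for toxicity signs and body weight. Parasitemia read from Giemsa-stained tail smears from day 5 through day 28. Mice free of parasitemia through day 28 counted as cured.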
# Plasmodium berghei [14] = assay: Antiplasmodial activity against Plasmodium berghei NK65 infected in Swiss Webster mice (Mus musculus) at 5 mg/kg, po; type: functional
# Plasmodium berghei [15] = assay: Antiplasmodial activity against Plasmodium berghei NK65 infected in Swiss Webster mice (Mus musculus) assessed as average parasitaemia at 3.3 mg/kg, perorally administered 1 day after infection for 3 days measured after 7 days post infection; type: functional; conditions: route oral; summary of the method: as §1
# [16] = test system: Mycobacterium tuberculosis; assay: Antimycobacterial activity against Mycobacterium tuberculosis; type: functional
# Plasmodium berghei [17] = assay: Antiplasmodial activity against Plasmodium berghei NK65 infected in Swiss Webster mice (Mus musculus) assessed as parasitaemia cure at 50 mg/kg, perorally administered 1 day after infection measured after 28 days post infection; type: functional; conditions: route oral; summary of the method: as §2
# Plasmodium berghei [18] = assay: Antiplasmodial activity against Plasmodium berghei NK65 infected in Swiss Webster mice (Mus musculus) assessed as average parasitaemia at 1.1 mg/kg, perorally administered 1 day after infection for 3 days measured after 10 days post infection; type: functional; conditions: route oral
# Plasmodium berghei [19] = assay: Antiplasmodial activity against Plasmodium berghei NK65 infected in Swiss Webster mice (Mus musculus) assessed as average parasitaemia at 200 mg/kg, perorally administered 1 day after infection measured after 7 days post infection; type: functional; conditions: route oral
# Plasmodium berghei [20] = assay: Antiplasmodial activity against Plasmodium berghei NK65 infected in Swiss Webster mice (Mus musculus) assessed as average parasitaemia at 3.3 mg/kg, perorally administered 1 day after infection for 3 days measured after 28 days post infection; type: functional; conditions: route oral; summary of the method: as §1
# Mus musculus [21] = assay: Toxicity in Plasmodium berghei NK65 infected Swiss Webster mice (Mus musculus) assessed as weight loss at 10 mg/kg, intraperitoneally administered 1 day after infection measured after 3 days post infection; type: organism-based; set-up: dose 10 mg/kg, route intraperitoneal; conditions: in vivo, ip, 72 h
# Plasmodium berghei [22] = assay: Antiplasmodial activity against Plasmodium berghei infected in mice (Mus musculus) at 10 mg/kg, perorally administered 1 day post infection for 3 days; type: functional; conditions: route oral
# HeLa [23] = assay: Cell cycle arrest in human HeLa cells assessed as decrease in G2/M phase accumulation at 3 uM after 24 hrs by FACS analysis; type: functional; set-up: scale not given: the % may be the effect or the level left
# Mus musculus [24] = assay: Toxicity in Plasmodium berghei NK65 infected Swiss Webster mice (Mus musculus) at 3 mg/kg, intraperitoneally administered as 10 doses measured after 3 days of inoculation; type: organism-based; set-up: dose 3 mg/kg, route intraperitoneal; conditions: in vivo, ip, 72 h
# Summary of the method: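 Male Swiss Webster mice (18-20 g), 5 per group, were inoculated i.p. with 2×10^7 P. berghei NK-65 parasitized red cells. Compound was given i.p. at 10×3 mg/kg, with a vehicle-control group. Day of death, mean survival time and cure were recorded. Parasitemia was read on Giemsa-stained tail-blood smears (days 5, 7), with suppression relative to the control mean. Cure meant no parasitemia through day 28.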
structure (smiles),measurement,setting,value
O[C@]12C=C(c3nccc4c3[nH]c3ccccc34)[C@@H]3CCN(CCCC/C=C\CC1)C[C@@]31C[C@@H]3/C=C\CCCCN3[C@H]12 [MANZAMINE A],inhibition in vivo at 200 mg/kg,Plasmodium berghei [1],0%
same,inhibition in vivo at 1.1 mg/kg,Plasmodium berghei [2],26.5%
same,Activity,HeLa [3],14.3%
same,Activity,HeLa [4],67.2%
same,inhibition in vivo at 5 mg/kg,Plasmodium berghei [5],13.5%
same,inhibition in vivo at 5 mg/kg,Plasmodium berghei [6],0%
same,Papp,MDCK,0.87 ×10⁻⁶ cm/s
same,Activity,HeLa [7],59.1%
same,inhibition in vivo at 1.1 mg/kg,Plasmodium berghei [8],58.6%
same,inhibition in vivo at 1.1 mg/kg,Plasmodium berghei [9],5.5%
same,inhibition in vivo at 10 mg/kg,Plasmodium berghei [10],> 30%
same,Activity,HeLa [11],56.3%
same,Activity,[12],>10 µM
same,inhibition in vivo at 100 mg/kg,Plasmodium berghei [13],100%
same,inhibition in vivo at 5 mg/kg,Plasmodium berghei [14],> 30%
same,inhibition in vivo at 3.3 mg/kg,Plasmodium berghei [15],2.8%
same,MIC,[16],1.56 µg/mL
same,inhibition in vivo at 50 mg/kg,Plasmodium berghei [17],60%
same,inhibition in vivo at 1.1 mg/kg,Plasmodium berghei [18],11.5%
same,inhibition in vivo at 200 mg/kg,Plasmodium berghei [19],0%
same,inhibition in vivo at 3.3 mg/kg,Plasmodium berghei [20],53.9%
same,Activity,Mus musculus [21],Toxic
same,Activity,Plasmodium berghei [22],14.3 days
same,Activity,HeLa [23],13%
same,Activity,Mus musculus [24],Non-toxic
